Source: ChEMBL document CHEMBL1133651, “Thiazoloindans and thiazolobenzopyrans: a novel class of orally active central dopamine (partial) agonists” (J Med Chem, 2000)
Calls of active or inactive are those of the source. No cut-off for these calls is given here.

How the values were obtained:
D(3) dopamine receptor [1] = target: D(3) dopamine receptor (Homo sapiens, UniProt P35462); assay: in vitro binding affinity was determined on human Dopamine receptor D3 expressed in chinese hamster ovary(CHO) K-1 cells using [3H]spiperone as radioligand.; format: cell-based, CHO-K1
D(2) dopamine receptor [2] = target: T1, D(2) dopamine receptor (Homo sapiens, UniProt P14416); assay: in vitro binding affinity was determined on human Dopamine receptor D2L expressed in chinese hamster ovary(CHO) K-1 cells using [3H]-0437 as radioligand.; format: cell-based, CHO-K1
Outline: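 Human DA D2L receptor expressed in CHO K-1 cells; agonist radioligand displacement ([³H]N-0437 or [³H]NPA); Ki as mean of three separate experiments, varying by no more than 25%.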

D(2) dopamine receptor [3] = target: T1, D(2) dopamine receptor; assay: in vitro binding affinity was determined on human Dopamine receptor D2L expressed in chinese hamster ovary(CHO) K-1 cells using [3H]spiperone as radioligand.; format: cell-based, CHO-K1
Outline: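 Antagonist binding: displacement of [³H]spiperone from human DA D2L, D3 or D4.2 receptors expressed in CHO K-1 cells; Ki as mean of three separate experiments, varying by no more than 25%; high- and low-affinity Ki reported separately where applicable.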

[4] = Inhibitory concentration of lipid peroxidation (LPO).; format: functional
D(4) dopamine receptor = target: T2, D(4) dopamine receptor (Homo sapiens, UniProt P21917); assay: in vitro binding affinity was determined on human Dopamine receptor D4 expressed in chinese hamster ovary(CHO) K-1 cells using [3H]spiperone as radioligand.; format: cell-based, CHO-K1
T2 sequence (P21917 whole entry): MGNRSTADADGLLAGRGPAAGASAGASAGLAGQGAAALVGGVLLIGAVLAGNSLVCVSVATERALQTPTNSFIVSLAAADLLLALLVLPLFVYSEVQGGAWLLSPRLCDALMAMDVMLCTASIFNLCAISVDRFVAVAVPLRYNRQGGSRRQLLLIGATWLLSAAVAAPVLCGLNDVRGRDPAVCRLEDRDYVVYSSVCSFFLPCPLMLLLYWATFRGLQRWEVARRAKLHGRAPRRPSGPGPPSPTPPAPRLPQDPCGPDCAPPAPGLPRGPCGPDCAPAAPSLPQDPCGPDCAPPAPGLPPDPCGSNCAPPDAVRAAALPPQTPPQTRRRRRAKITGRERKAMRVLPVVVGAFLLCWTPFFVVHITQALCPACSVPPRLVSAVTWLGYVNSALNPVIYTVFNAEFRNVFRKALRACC
Outline: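 Displacement of [³H]spiperone from human D4.2 receptors expressed in CHO K-1 cells; Ki values are means of three separate experiments, which varied by no more than 25%.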

D(2) dopamine receptor [5] = target: T1, D(2) dopamine receptor; assay: in vitro binding affinity was determined on human Dopamine receptor D2L expressed in chinese hamster ovary(CHO) K-1 cells using [3H]NPA as radioligand.; format: cell-based, CHO-K1
Outline: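 Displacement of agonist radioligand [³H]NPA from human D2L receptors expressed in CHO K-1 cells. Ki is the mean of three separate experiments, with results varying by no more than 25%.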

[6] = Log d of compound was determined; format: physicochemical; conditions: octanol/water
[7] = target: D(2) dopamine receptor (Rattus norvegicus) (UniProt P61169); assay: compound was tested for intrinsic activity for thymidine uptake in CHO-L6 cells transfected with rat Dopamine receptor D2L; format: functional, cell-based
Outline: (§1)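 Mitogenesis assay for agonism: [³H]thymidine uptake measured in CHO-L6 cells transfected with rat D2L receptor. Intrinsic activity expressed relative to quinpirole, taken as full agonist (IA 100%). Means of three determinations.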

D(2) dopamine receptor [8] = target: T3, D(2) dopamine receptor (Rattus norvegicus, UniProt P61169); assay: Effective concentration was determined as thymidine uptake in CHO-L6 cells transfected with the rat Dopamine receptor D2L by mitogenesis assay (intrinsic activity); format: functional, cell-based; outline: as §1
D(3) dopamine receptor [9] = target: T4, D(3) dopamine receptor (Rattus norvegicus, UniProt P19020); assay: Effective concentration was determined as thymidine uptake in CHO-L6 cells transfected with the rat Dopamine receptor D3 by mitogenesis assay (intrinsic activity)
[10] = target: D(2) dopamine receptor (Rattus norvegicus) (UniProt P61169); assay: Inhibition of quinpirole (30 nM)-stimulated [3H]thymidine uptake in CHO-L6 cells transfected with the rat Dopamine receptor D2L; NA is not active; format: functional, cell-based
[11] = target: D(3) dopamine receptor (Rattus norvegicus) (UniProt P19020); conditions: CHO-L6
D(3) dopamine receptor [12] = target: T4, D(3) dopamine receptor; assay: Effective concentration was determined as thymidine uptake in CHO-L6 cells transfected with the rat Dopamine receptor D3 by mitogenesis assay; format: functional, cell-based
[13] = target: D(2) dopamine receptor (Rattus norvegicus) (UniProt P61169); assay: Inhibition of quinpirole (30 nM)-stimulated [3H]thymidine uptake in CHO-L6 cells transfected with the rat Dopamine receptor D2L;compound is active showing test concentration ranging from 0.1 nM - 1 uM; format: functional, cell-based
[14] = target: D(3) dopamine receptor (Rattus norvegicus) (UniProt P19020); conditions: CHO-L6; remark: listed apart in the source
[15] = target: D(2) dopamine receptor (Rattus norvegicus) (UniProt P61169); assay: Inhibition of quinpirole (30 nM)-stimulated [3H]thymidine uptake in CHO-L6 cells transfected with the rat Dopamine receptor D2L; compound is active showing test concentration ranging from 0.1 nM - 1 uM; format: functional, cell-based
D(2) dopamine receptor [16] = target: T3, D(2) dopamine receptor; assay: Effective concentration was determined as thymidine uptake in CHO-L6 cells transfected with the rat Dopamine receptor D2L by mitogenesis assay; format: functional, cell-based
Outline: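 Agonism read as [³H]thymidine uptake (mitogenesis) in CHO-L6 cells transfected with rat DA D2L receptor; intrinsic activity expressed relative to quinpirole (full agonist, IA 100%); test concentrations 0.1 nM to 1 µM; means of three determinations ± SEM.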

T3 sequence (P61169 whole entry): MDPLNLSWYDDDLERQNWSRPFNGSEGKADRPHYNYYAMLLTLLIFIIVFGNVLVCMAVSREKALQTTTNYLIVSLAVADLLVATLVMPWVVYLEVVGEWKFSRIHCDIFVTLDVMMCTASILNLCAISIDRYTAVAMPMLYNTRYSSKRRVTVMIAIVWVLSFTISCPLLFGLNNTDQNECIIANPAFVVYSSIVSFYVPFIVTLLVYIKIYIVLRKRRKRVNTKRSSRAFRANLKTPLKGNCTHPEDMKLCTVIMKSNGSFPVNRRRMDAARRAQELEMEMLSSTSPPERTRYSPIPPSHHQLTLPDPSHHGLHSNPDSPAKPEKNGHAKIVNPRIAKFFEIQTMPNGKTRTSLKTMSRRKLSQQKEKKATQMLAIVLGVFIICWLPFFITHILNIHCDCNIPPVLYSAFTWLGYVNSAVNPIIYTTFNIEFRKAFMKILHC
D(2) dopamine receptor (Rattus norvegicus), sequence (P61169 whole entry): as above
T1 sequence (P14416 whole entry): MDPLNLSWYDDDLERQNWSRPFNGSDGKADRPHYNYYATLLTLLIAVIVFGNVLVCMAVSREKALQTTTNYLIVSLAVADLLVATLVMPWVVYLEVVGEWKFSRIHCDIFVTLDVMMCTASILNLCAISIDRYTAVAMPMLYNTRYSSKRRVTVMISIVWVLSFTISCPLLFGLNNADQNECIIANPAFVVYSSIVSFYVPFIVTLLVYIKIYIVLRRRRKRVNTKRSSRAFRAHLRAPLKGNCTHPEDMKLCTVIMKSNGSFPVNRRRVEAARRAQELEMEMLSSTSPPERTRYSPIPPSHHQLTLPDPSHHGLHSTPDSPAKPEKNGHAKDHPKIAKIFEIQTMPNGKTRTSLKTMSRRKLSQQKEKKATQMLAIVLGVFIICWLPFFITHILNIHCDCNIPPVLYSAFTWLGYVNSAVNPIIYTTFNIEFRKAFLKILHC
T4 sequence (P19020 whole entry): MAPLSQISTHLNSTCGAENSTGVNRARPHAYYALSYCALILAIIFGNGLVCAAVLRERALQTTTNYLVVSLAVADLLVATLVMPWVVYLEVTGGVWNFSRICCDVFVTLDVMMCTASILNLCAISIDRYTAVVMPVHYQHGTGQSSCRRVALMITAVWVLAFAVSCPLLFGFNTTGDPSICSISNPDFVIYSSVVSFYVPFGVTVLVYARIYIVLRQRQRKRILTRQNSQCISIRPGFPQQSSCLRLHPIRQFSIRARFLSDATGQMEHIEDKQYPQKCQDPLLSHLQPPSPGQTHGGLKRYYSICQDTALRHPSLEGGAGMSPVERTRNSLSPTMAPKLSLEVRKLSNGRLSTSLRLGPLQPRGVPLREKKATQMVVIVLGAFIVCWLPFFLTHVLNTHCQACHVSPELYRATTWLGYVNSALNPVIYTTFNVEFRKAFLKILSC
D(3) dopamine receptor (Rattus norvegicus), sequence (P19020 whole entry): as above
D(3) dopamine receptor (Homo sapiens, UniProt P35462), sequence (P35462 whole entry): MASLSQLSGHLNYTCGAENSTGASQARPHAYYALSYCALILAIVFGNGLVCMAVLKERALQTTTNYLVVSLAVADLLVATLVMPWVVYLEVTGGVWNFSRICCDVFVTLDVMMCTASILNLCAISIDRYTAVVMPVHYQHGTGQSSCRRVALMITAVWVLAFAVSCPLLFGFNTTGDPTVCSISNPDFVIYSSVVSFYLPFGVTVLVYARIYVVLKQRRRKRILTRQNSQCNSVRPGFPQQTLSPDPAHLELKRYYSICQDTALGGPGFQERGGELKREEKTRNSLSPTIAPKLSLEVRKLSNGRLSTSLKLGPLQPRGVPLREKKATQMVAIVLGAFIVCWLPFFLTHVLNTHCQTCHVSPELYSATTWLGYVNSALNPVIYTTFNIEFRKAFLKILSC

SMILES	Ki (D(3) dopamine receptor [1]) [nM]	Ki (D(2) dopamine receptor [2]) [nM]	Ki (D(2) dopamine receptor [3]) [nM]	IC50 [4] [nM]	Ki (D(4) dopamine receptor) [nM]	Ki (D(2) dopamine receptor [5]) [nM]	logD [6]	Intrinsic activity [7] [%]	EC50 (D(2) dopamine receptor [8]) [nM]	IC50 (D(4) dopamine receptor) [nM]	EC50 (D(3) dopamine receptor [9]) [nM]	NA [10]	Inhibitory activity [11]	EC50 (D(3) dopamine receptor [12]) [nM]	Inhibitory activity [13]	Inhibitory activity [14]	Inhibitory activity [15]	EC50 (D(2) dopamine receptor [16]) [nM]
CCCN(CCC)C1COc2c(ccc3sc(N)nc23)C1 (centres undefined)	1400	536	3510	5000														
CCCNC1Cc2cc3nc(N)sc3cc2C1 (centres undefined)	> 10000			> 100000	> 3330	1350	0.19											
CCCN(CCC)C1Cc2ccc3nc(N)sc3c2C1 (centres undefined)	11			30000		500		71	18.7	> 10000	> 1000	inactive	Active					
CCCN[C@H]1CCc2nc(N)sc2C1 [PRAMIPEXOLE]								90						0.21				
CCCN(CCC)C1Cc2cc3nc(N)sc3cc2C1 (centres undefined)	1.4			60000	272	27	1.66	28	5.7		> 1000				Active	Active		
CCCN(CCC)C1COc2ccc3nc(N)sc3c2C1 (centres undefined)	510	47	5920	50000				7						> 1000		Active	Active	148
